The record followed here is ChEMBL document CHEMBL1671794, “Synthesis and SAR studies on azetidine-containing dipeptides as HCMV inhibitors” (Bioorg Med Chem, 2011).

Active and inactive are the calls of the source. The calls are words filed in the database; no cut-off is given here.

The test system of this experiment is Vaccinia virus. The experiment can be described thus: Antiviral activity against Vaccinia virus infected in HELF assessed as virus-induced cytopathogenicity at 20 to 100 uM after 4 days by microscopy. It is filed as functional, organism-based. To be noted: Orthopoxvirus vaccinia. The method, boiled down: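 Near-confluent MDCK (influenza) or confluent HEL monolayers were inoculated with 100 CCID50 of virus. After 1-h adsorption, residual virus was removed, and cells were incubated with fivefold serial dilutions of compound. Cytopathicity was scored microscopically once untreated infected controls reached complete CPE. Minimal cytotoxic concentration was read as microscopically visible alteration of cell morphology.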
In general terms: Damage to the host cells serves as the signal in cytopathic effect assays.

Consider `C[C@H](NC(=O)[C@]1(Cc2ccccc2)CCN1C(=O)OCC1c2ccccc2-c2ccccc21)C(N)=O`, for which the outcome was inactive.
